Measured values reported in ChEMBL document CHEMBL3399994, “Improving both aqueous solubility and anti-cancer activity by assessing progressive lead optimization libraries” (Bioorg Med Chem Lett, 2015).
In brackets after ≈: the same amount, converted by molar mass.

Assays:
[1] = Solubility in pH 7.4 buffer after 18 hrs by UV spectroscopy based microSol assay; format: physicochemical; details: for solubility at 18 h: pH 7.4 buffer, pH 7.4; for solubility: buffer, pH 7.4, 18 h
[2] = Cytotoxicity against human H460/TaxR cells assessed as cell viability at 10 uM after 48 hrs by SRB assay; format: functional; details: read-out: Activity
Summary of the method: (§1)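 Single-concentration screen at 10 µM in normal human fibroblasts, NSCLC H460 cells and their drug-resistant H460_TaxR variant. Viability was read out by sulforhodamine B (SRB) staining and expressed relative to DMSO-treated cells, set as 100%.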

[3] = Cytotoxicity against human H460 cells assessed as cell viability at 10 uM after 48 hrs by SRB assay; format: functional; details: NCI-H460, 48 h, read-out: Activity; summary of the method: as §1
[4] = Cytotoxicity against human NHFB cells assessed as cell viability at 10 uM after 48 hrs by SRB assay; format: cell-based; details: read-out: Activity; summary of the method: as §1
[5] = Cytotoxicity against human NHFB cells after 48 hrs by SRB assay; format: cell-based
[6] = Cytotoxicity against human H460 cells after 48 hrs by SRB assay; format: functional, cell-based; details: NCI-H460, 48 h
[7] = Cytotoxicity against human H460/TaxR cells after 48 hrs by SRB assay; format: functional, cell-based

Row | SMILES | solubility at 18 h [1] | viability at 10 µM [2] | viability at 10 µM [3] | viability at 48 h, 10 µM [4] | EC50 [5] | solubility [1] | EC50 [6] | EC50 [7]
1 | O=C1N=C(Nc2ccccc2Cl)S/C1=C/c1ccc(N2CCNCC2)cc1 | 0.14 µg/mL (≈ 0.351 µM) | 77.4% | 98.1% | 99.3% |  |  |  | 
2 | CCN(CC)c1ccc(/C=C2/SC(Nc3ccccc3)=NC2=O)cc1 |  | 30.1% | 19.5% | 96.9% | > 100 µM | 0.1 µg/mL (≈ 0.285 µM) | 6.9 µM | 9.9 µM
3 | CN1CCN(c2ccc(/C=C3/SC(Nc4ccc(O)cc4)=NC3=O)cc2)CC1 | 0.01 µg/mL (≈ 0.0253 µM) | > 100% | > 100% | 94.3% |  |  |  | 
4 | CCN(CC)c1ccc(/C=C2/SC(Nc3ccc(Oc4ccccc4)cc3)=NC2=O)cc1 |  | 64.6% | > 100% | > 100% |  |  |  | 
5 | CN(C)c1ccc(/C=C2/SC(Nc3ccc(Oc4ccccc4)cc3)=NC2=O)cc1 | 0.01 µg/mL (≈ 0.0241 µM) | 88.2% | > 100% | 100% |  |  |  | 
6 | Cc1ccccc1NC1=NC(=O)/C(=C\c2ccc(N3CCNCC3)cc2)S1 | 3.83 µg/mL (≈ 10.1 µM) | 50.1% | 65.1% | 62.8% |  |  |  | 
7 | O=C1N=C(N(c2ccccc2)c2ccccc2)S/C1=C/c1ccc(N2CCOCC2)cc1 |  |  |  |  | > 100 µM | 0.01 µg/mL (≈ 0.0226 µM) | > 100 µM | > 100 µM
8 | O=C1N=C(N(c2ccccc2)c2ccccc2)S/C1=C/c1ccc(N2CCNCC2)cc1 |  |  |  |  | > 100 µM | 0.15 µg/mL (≈ 0.34 µM) | > 100 µM | > 100 µM
9 | CN1CCN(c2ccc(/C=C3/SC(Nc4ccccc4)=NC3=O)cc2)CC1 |  | 11.3% | 13.9% | 93.8% | 6.4 µM | 0.35 µg/mL (≈ 0.925 µM) | 1.4 µM | 2.5 µM
10 | CCCSc1ccc2nc(NC(=O)OC)[nH]c2c1 [ALBENDAZOLE] | 2.3 µg/mL (≈ 8.67 µM) |  |  |  |  |  |  | 
11 | O=C1N=C(Nc2ccccc2)S/C1=C/c1ccc(N2CCNCC2)cc1 |  | 89.3% | > 100% | 97% | > 100 µM | 1.68 µg/mL (≈ 4.61 µM) | > 100 µM | > 100 µM
12 | CN(C)c1ccc(/C=C2/SC(N(C)c3ccccc3)=NC2=O)cc1 |  |  |  |  | > 100 µM | 0.5 µg/mL (≈ 1.48 µM) | 0.08 µM | 0.16 µM
13 | O=C1N=C(Nc2ccc(O)cc2)S/C1=C/c1ccc(N2CCNCC2)cc1 | 13.9 µg/mL (≈ 36.5 µM) | 85.5% | 83.9% | 98.9% |  |  |  | 
14 | CN(C)c1ccc(/C=C2/SC(=Nc3ccccc3)NC2=O)cc1 |  | 29.4% | 19.8% | 68.3% | > 100 µM | 0.1 µg/mL (≈ 0.309 µM) | 0.72 µM | 0.98 µM
15 | CN(C)c1ccc(/C=C2/SC(=Nc3ccc(O)cc3)NC2=O)cc1 | 0.01 µg/mL (≈ 0.0295 µM) | 47.9% | 94.4% | 96.5% |  |  |  | 
16 | O=C1N=C(Nc2ccc(Oc3ccccc3)cc2)S/C1=C/c1ccc(N2CCNCC2)cc1 | 0.1 µg/mL (≈ 0.219 µM) | 45.4% | 49.3% | 82.9% |  |  |  | 
17 | CN(C)c1ccc(/C=C2/SC(=Nc3ccccc3Cl)NC2=O)cc1 | 0.02 µg/mL (≈ 0.0559 µM) | 39.3% | 8.82% | > 100% |  |  |  | 
18 | Cc1ccccc1NC1=NC(=O)/C(=C\c2ccc(N3CCOCC3)cc2)S1 | 0.78 µg/mL (≈ 2.06 µM) | 70.2% | 43.8% | 80.8% |  |  |  | 
19 | CCN(CC)c1ccc(/C=C2/SC(Nc3ccccc3Cl)=NC2=O)cc1 | 0.01 µg/mL (≈ 0.0259 µM) | 29.5% | 25.1% | 85% |  |  |  | 

Row | SMILES | solubility at 18 h [1] | viability at 10 µM [2] | viability at 10 µM [3] | viability at 48 h, 10 µM [4] | EC50 [5] | solubility [1] | EC50 [6] | EC50 [7]
20 | CN(C)c1ccc(/C=C2/SC(N(c3ccccc3)c3ccccc3)=NC2=O)cc1 |  |  |  |  | > 100 µM |  | > 100 µM | > 100 µM
21 | CN1CCN(c2ccc(/C=C3/SC(N(c4ccccc4)c4ccccc4)=NC3=O)cc2)CC1 |  |  |  |  | > 100 µM | 0.11 µg/mL (≈ 0.242 µM) | > 100 µM | > 100 µM
22 | CN1CCN(c2ccc(/C=C3/SC(Nc4ccc(Oc5ccccc5)cc4)=NC3=O)cc2)CC1 | 0.1 µg/mL (≈ 0.212 µM) | 49.8% | 46.7% | 90.9% |  |  |  | 
23 | O=C1N=C(Nc2ccc(O)cc2)S/C1=C/c1ccc(N2CCOCC2)cc1 | 0.19 µg/mL (≈ 0.498 µM) | > 100% | 88.9% | 92.8% |  |  |  | 
24 | CN1CCN(c2ccc(/C=C3/SC(Nc4ccccc4Cl)=NC3=O)cc2)CC1 | 0.43 µg/mL (≈ 1.04 µM) | 52.7% | 98.2% | 96% |  |  |  | 
25 | CCN(CC)c1ccc(/C=C2/SC(N(c3ccccc3)c3ccccc3)=NC2=O)cc1 |  |  |  |  | > 100 µM | 0.01 µg/mL (≈ 0.0234 µM) | > 100 µM | > 100 µM
26 | O=C1N=C(Nc2ccc(Oc3ccccc3)cc2)S/C1=C/c1ccc(N2CCOCC2)cc1 | 0.1 µg/mL (≈ 0.219 µM) | 46.8% | 72.6% | 98% |  |  |  | 
27 | CCN(CC)c1ccc(/C=C2/SC(Nc3ccccc3C)=NC2=O)cc1 | 0.2 µg/mL (≈ 0.547 µM) | 24.6% | 8.3% | 80.6% |  |  |  | 
28 | CN1CCN(c2ccc(/C=C3/SC(N(C)c4ccccc4)=NC3=O)cc2)CC1 |  |  |  |  | > 100 µM | 18.91 µg/mL (≈ 48.2 µM) | > 100 µM | > 100 µM
29 | CCN(CC)c1ccc(/C=C2/SC(N(C)c3ccccc3)=NC2=O)cc1 |  |  |  |  | > 100 µM | 0.01 µg/mL (≈ 0.0274 µM) | 0.28 µM | 0.43 µM
30 | CN(C1=NC(=O)/C(=C\c2ccc(N3CCNCC3)cc2)S1)c1ccccc1 |  |  |  |  | > 100 µM | 3.89 µg/mL (≈ 10.3 µM) | > 100 µM | > 100 µM
31 | CN(C1=NC(=O)/C(=C\c2ccc(N3CCOCC3)cc2)S1)c1ccccc1 |  |  |  |  | > 100 µM | 5.06 µg/mL (≈ 13.3 µM) | 8.9 µM | 2.9 µM
32 | CCN(CC)c1ccc(/C=C2/SC(Nc3ccc(O)cc3)=NC2=O)cc1 |  | 48.2% | 94.3% | 93.7% |  |  |  | 
33 | Cc1ccccc1/N=C1\NC(=O)/C(=C\c2ccc(N(C)C)cc2)S1 | 0.27 µg/mL (≈ 0.8 µM) | 41% | 17.6% | 86.5% |  |  |  | 
34 | NC(=O)N1c2ccccc2C=Cc2ccccc21 [CARBAMAZEPINE] |  |  |  |  |  | 22 µg/mL (≈ 93.1 µM) |  | 
35 | O=C1N=C(Nc2ccccc2)S/C1=C/c1ccc(N2CCOCC2)cc1 |  | 77.5% | 96.1% | 97.4% | > 100 µM | 0.1 µg/mL (≈ 0.274 µM) | > 100 µM | > 100 µM
36 | Cc1ccccc1NC1=NC(=O)/C(=C\c2ccc(N3CCN(C)CC3)cc2)S1 | 0.89 µg/mL (≈ 2.27 µM) | 34.3% | 88.6% | 80.2% |  |  |  | 
37 | CNC(=C[N+](=O)[O-])NCCSCc1ccc(CN(C)C)o1 [RANITIDINE] |  |  |  |  |  | 33.7 µg/mL (≈ 107 µM) |  | 
38 | O=C1N=C(Nc2ccccc2Cl)S/C1=C/c1ccc(N2CCOCC2)cc1 | 0.05 µg/mL (≈ 0.125 µM) | 41.4% | 48.2% | 94.2% |  |  |  | 
